Experimental data reported in ChEMBL document CHEMBL1123305, “Synthesis and gastric antisecretory properties of alpha chain diene derivatives of misoprostol” (1986).

Legend:
Canis familiaris [1] = species on record: Canis familiaris; test: Oral gastric antisecretory effect in histamine-stimulated Heidenhain Pouch (HP) dogs; type: functional; settings: Canis lupus familiaris, Stomach, in the assay text read “gastric fistula (GF)” for “Heidenhain Pouch (HP)”
Method in brief: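 Conscious gastric fistula dogs, 4–12 per dose, three doses. After a 30-min basal period, drug was given intragastrically via dosing plug and the cannula closed for 30 min. Histamine was then infused at 15 μg/kg per h, with 30-min collections for 4 h. Acid was titrated to pH 7.0. ED50 is the dose giving 50% inhibition of 4-h total acid output. Relative potency and 95% limits came from bioassay analysis.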

[2] = Ratio of ED50 value of diarrheal effect to that of ED50 value of antisecretory effect; type: functional
Method in brief: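 Ratio of rat oral diarrheal ED50 at 8 h to intragastric antisecretory ED50 in histamine-stimulated gastric fistula dogs (4-h total acid output).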

Canis familiaris [3] = species on record: Canis familiaris; test: Relative gastric antisecretory effect in histamine-stimulated gastric fistula (GF) dogs; settings: Canis lupus familiaris, Stomach
Rattus norvegicus = species on record: Rattus norvegicus; test: Effect determining the diarrheagenic activity in rats; type: functional
Method in brief: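 Adult male Charles River rats (210–230 g), housed singly and fasted 24 h, n = 6–12. Logarithmically graded oral doses were given. Diarrhea was scored all-or-none hourly to 8 h. ED50 and approximate asymptotic 95% confidence limits came from a maximum-likelihood logistic dose–response fit.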

Canis familiaris [4] = test: Intravenous gastric antisecretory activity against histamine-stimulated Heidenhain Pouch (HP) dogs at 1 ug/kg; type: functional; settings: Canis lupus familiaris, Stomach
Method in brief: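 Conscious, 18-h-fasted Heidenhain pouch dogs in Pavlov stands, iv 0.15 M NaCl infusion, used at most weekly. Histamine 1.0 mg/h was infused after a 15–30-min basal period. At steady state (about 1 h), a single iv bolus was given in ethanol stock diluted with isoosmotic pH 7.4 phosphate buffer (≤20% ethanol). Acid was titrated to pH 7.0 over 15-min collections; percent inhibition was taken from maximum inhibition of total acid output.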

For `CCCCC(C)(O)C/C=C/[C@H]1[C@H](O)CC(=O)[C@@H]1C/C=C\C=C\CC(=O)OC` (stereo not given in full), the ED50 (Canis familiaris [1]) was 0.08 µg/kg, the Ratio [2] was 7120 and the Relative potency (Canis familiaris [3]) was 0.31. The ED50 (Rattus norvegicus) was 570 µg/kg and the inhibition in vivo at 0.001 mg/kg (Canis familiaris [4]) was 83%.
`CCCCC(C)(O)C/C=C/[C@H]1[C@H](O)CC(=O)[C@@H]1CC/C=C/C=C/C(=O)OC` (stereo not given in full) gave an inhibition in vivo at 0.001 mg/kg (Canis familiaris [4]) of 53%.
Work on `CCCCC(C)(O)C/C=C/[C@H]1[C@H](O)CC(=O)[C@@H]1CC/C=C\CCC(=O)OC` (stereo not given in full) [ENISOPROST] yielded an ED50 (Canis familiaris [1]) of 0.05 µg/kg, a Ratio [2] of 1240 and a Relative potency (Canis familiaris [3]) of 1. It also gave an ED50 (Rattus norvegicus) of 62 µg/kg and an inhibition in vivo at 0.001 mg/kg (Canis familiaris [4]) of 92%.
Compound `CCCCC(C)(O)C/C=C/[C@H]1[C@H](O)CC(=O)[C@@H]1C/C=C/C=C\CC(=O)OC` (stereo not given in full) has an inhibition in vivo at 0.001 mg/kg (Canis familiaris [4]) of 96%.
In the case of `CCCCC(C)(O)C/C=C/[C@H]1[C@H](O)CC(=O)[C@@H]1CCCCCCC(=O)OC` (stereo not given in full) [MISOPROSTOL], the ED50 (Canis familiaris [1]) is reported as 0.28 µg/kg, the Ratio [2] is reported as 1310 and the Relative potency (Canis familiaris [3]) is reported as 0.08. The inhibition in vivo at 0.001 mg/kg (Canis familiaris [4]) was 79%.
`CCCCC(C)(O)C/C=C/[C@H]1[C@H](O)CC(=O)[C@@H]1C/C=C/C/C=C/C(=O)OC` (stereo not given in full) showed an inhibition in vivo at 0.001 mg/kg (Canis familiaris [4]) of 68%.
Compound `CCCCC(C)(O)C/C=C/[C@H]1[C@H](O)CC(=O)[C@@H]1C/C=C\C/C=C/C(=O)OC` (stereo not given in full) has an inhibition in vivo at 0.001 mg/kg (Canis familiaris [4]) of 0%.
Compound `CCCCC(C)(O)C/C=C/[C@H]1[C@H](O)CC(=O)[C@@H]1C/C=C/C=C/CC(=O)OC` (stereo not given in full) has an inhibition in vivo at 0.001 mg/kg (Canis familiaris [4]) of 21%.
With `CCCCC(C)(O)C/C=C/[C@H]1[C@H](O)CC(=O)[C@@H]1CC/C=C\C=C\C(=O)OC` (stereo not given in full) the inhibition in vivo at 0.001 mg/kg (Canis familiaris [4]) was 41%.
